The subject of series [1] is HepG2. Briefly: Induction of cell cycle arrest in human HepG2 cells assessed as accumulation at S phase at 1 uM after 48 hrs by propidium iodide staining based flow cytometric analysis (reference value: 33.22 to 33.58%). The series is classed as functional. (In flow cytometry, cells or beads pass a laser one at a time.)
Series [2] relates to K562. The series can be described thus: Induction of cell cycle arrest in human K562 cells assessed as accumulation at G1 phase at 0.5 uM after 48 hrs by propidium iodide staining based flow cytometric analysis (reference value: 43.24 to 43.37%). The series is classed as functional.
Series [3] deals with HepG2. Briefly: Induction of cell cycle arrest in human HepG2 cells assessed as accumulation at S phase at 2 uM after 48 hrs by propidium iodide staining based flow cytometric analysis (reference value: 33.22 to 33.58%). In kind it is functional.
The subject of series [4] is K562. Briefly: Induction of cell cycle arrest in human K562 cells assessed as accumulation at G1 phase at 2 uM after 48 hrs by propidium iodide staining based flow cytometric analysis (reference value: 43.24 to 43.37%). In kind it is functional.
For series [5], the system named is K562. Briefly: Induction of cell cycle arrest in human K562 cells assessed as accumulation at S phase at 0.5 uM after 48 hrs by propidium iodide staining based flow cytometric analysis (reference value: 44.73 to 45.96%). In kind it is functional.
The subject of series [6] is HepG2. Briefly: Induction of cell cycle arrest in human HepG2 cells assessed as accumulation at G2 phase at 1 uM after 48 hrs by propidium iodide staining based flow cytometric analysis (reference value: 16.48 to 16.97%). The series is classed as functional. In a few lines:
(§1)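 HepG2 cells were treated with 0, 0.50, 1.0 or 2.0 test agent for 48 h. Cells were washed in cold PBS and fixed in 70% ethanol at −20 °C overnight. DNA-content distribution was measured by flow cytometry. Mean ± SD, three independent experiments.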

Series [7] deals with K562. Briefly: Induction of cell cycle arrest in human K562 cells assessed as accumulation at G1 phase at 1 uM after 48 hrs by propidium iodide staining based flow cytometric analysis (reference value: 43.24 to 43.37%). In kind it is functional.
The next series has as its system MCF7. Briefly: Antiproliferative activity against human MCF7 cells assessed as reduction in cell viability after 72 hrs by MTT assay. To be noted: MCF7, 72 h. (In general: Tetrazolium assays rely on reduction of a dye to a coloured formazan, in cell work by metabolically active cells.)
In series [8] the test system is K562. The series can be described thus: Induction of cell cycle arrest in human K562 cells assessed as accumulation at G2 phase at 1 uM after 48 hrs by propidium iodide staining based flow cytometric analysis (reference value: 10.96 to 12.03%). The series is classed as functional.
The subject of series [9] is K562. Briefly: Induction of cell cycle arrest in human K562 cells assessed as accumulation at G2 phase at 2 uM after 48 hrs by propidium iodide staining based flow cytometric analysis (reference value: 10.96 to 12.03%). In kind it is functional.
The next series relates to B16. Briefly: Antiproliferative activity against mouse B16 cells assessed as reduction in cell viability after 72 hrs by MTT assay. To be noted: B16, 72 h.
The test system of series [10] is HepG2. Briefly: Induction of cell cycle arrest in human HepG2 cells assessed as accumulation at G2 phase at 2 uM after 48 hrs by propidium iodide staining based flow cytometric analysis (reference value: 16.48 to 16.97%). In kind it is functional.
For another series, the system named is HCT-116. Briefly: Antiproliferative activity against human HCT-116 cells assessed as reduction in cell viability after 72 hrs by MTT assay. To be noted: HCT-116, 72 h.
Series [11] concerns HepG2. The series can be described thus: Induction of cell cycle arrest in human HepG2 cells assessed as accumulation at G2 phase at 0.5 uM after 48 hrs by propidium iodide staining based flow cytometric analysis (reference value: 16.48 to 16.97%). In kind it is functional. In a few lines:
as §1

Series [12] concerns HepG2. The series can be described thus: Induction of cell cycle arrest in human HepG2 cells assessed as accumulation at G1 phase at 1 uM after 48 hrs by propidium iodide staining based flow cytometric analysis (reference value: 49.46 to 50.3%). In kind it is functional. In a few lines:
as §1

A short description of series [13]: Cytotoxicity against human PBMC cells assessed as cell viability after 72 hrs by MTT assay.
Series [14] concerns HepG2. Briefly: Induction of cell cycle arrest in human HepG2 cells assessed as accumulation at G1 phase at 2 uM after 48 hrs by propidium iodide staining based flow cytometric analysis (reference value: 49.46 to 50.3%). The series is classed as functional. In a few lines:
as §1

The subject of series [15] is HepG2. The series can be described thus: Induction of cell cycle arrest in human HepG2 cells assessed as accumulation at S phase at 0.5 uM after 48 hrs by propidium iodide staining based flow cytometric analysis (reference value: 33.22 to 33.58%). In kind it is functional.
For series [16], the system named is HepG2. The series can be described thus: Antiproliferative activity against human HepG2 cells assessed as reduction in cell viability after 72 hrs by MTT assay. To be noted: HepG2, 72 h.
Series [17] has as its system K562. Briefly: Induction of cell cycle arrest in human K562 cells assessed as accumulation at G2 phase at 0.5 uM after 48 hrs by propidium iodide staining based flow cytometric analysis (reference value: 10.96 to 12.03%). The series is classed as functional.
In series [18] the test system is K562. The series can be described thus: Induction of cell cycle arrest in human K562 cells assessed as accumulation at S phase at 2 uM after 48 hrs by propidium iodide staining based flow cytometric analysis (reference value: 44.73 to 45.96%). In kind it is functional.
In series [19] the test system is K562. Briefly: Induction of cell cycle arrest in human K562 cells assessed as accumulation at S phase at 1 uM after 48 hrs by propidium iodide staining based flow cytometric analysis (reference value: 44.73 to 45.96%). The series is classed as functional.
In series [20] the test system is HepG2. Briefly: Induction of cell cycle arrest in human HepG2 cells assessed as accumulation at G1 phase at 0.5 uM after 48 hrs by propidium iodide staining based flow cytometric analysis (reference value: 49.46 to 50.3%). In kind it is functional. Summed up: as §1
A further series has as its system L02. Briefly: Cytotoxicity against human L02 cells assessed as cell viability after 72 hrs by MTT assay. To be noted: L02, 72 h.
Series [21] in a line: Prodrug conversion in THF/PBS buffer assessed as H2S release concentration at 0.1 mM in presence of TCEP after 20 mins by methylene blue staining based UV-Vis spectrophotometric method. In kind it is ADME. To be noted: 100 µM.
Series [22] relates to K562. The series can be described thus: Antiproliferative activity against human K562 cells assessed as reduction in cell viability after 72 hrs by MTT assay. To be noted: K562, 72 h.

The structures appear in SMILES notation.

Usually IC50 stands for the midpoint of a concentration-inhibition curve. Consider `C=C1C(=O)[C@]23[C@H](O)[C@H]1CC[C@H]2[C@@]12CO[C@]3(O)[C@@H](O)[C@@H]1C(C)(C)CC[C@@H]2O` [ORIDONIN], for which the Activity in the series with HepG2 [1] is 27.54%; in the series with K562 [2], 46.09%; with HepG2 [3], 26.2%; with K562 [4] it was 60.6%; in the series with K562 [5], 44.1%; with HepG2 [6], 10.54%. Further, the Activity in the series on K562 [7] turned out to be 55.67%; with K562 [8], 5.79%; with K562 [9], 6.62%; with HepG2 [10], 5.8%; with HepG2 [11], 13.25%; in the series on HepG2 [12] it was 61.88%. The Activity was determined as 68% in the series on HepG2 [14]; 29.64% in the series with HepG2 [15]; 9.81% in the series with K562 [17]; 32.78% with K562 [18]; 38.54% in the series with K562 [19]; 57.11% in the series with HepG2 [20]. In addition, the IC50 was 13.8 µM with MCF7; 24.9 µM in the series with B16; 11.7 µM in the series on HCT-116; above 50 µM in series [13]; 8.95 µM in the series with HepG2 [16]; 21.6 µM in the series with L02.

`C=C1C(=O)[C@]23[C@H](OC(=O)CCC(=O)OCCCOc4ccc(-c5cc(=S)ss5)cc4)[C@H]1CC[C@H]2[C@@]12CO[C@@]3(O)[C@@H](O)[C@@H]1C(C)(C)CC[C@@H]2O`: the IC50 in the series on MCF7 was 14.7 µM; in the series on B16 it was 27.5 µM; in the series on HCT-116 it was 27.5 µM; in series [13], above 50 µM; in the series on HepG2 [16], 4.45 µM; with L02, 26.5 µM. Besides, the IC50 with K562 [22] was 2.17 µM. Also, the Drug metabolism in [21] is 15 µM.

As to `C=C1C(=O)[C@]23[C@H](OC(=O)CCCC(=O)OCCCCCCO[C@H]4CCC(C)(C)[C@H]5[C@H](O)[C@]6(O)OC[C@@]45[C@@H]4CC[C@H]5C(=C)C(=O)[C@]46[C@@H]5OC(=O)CCCC(=O)OCCCCCCOc4ccc(-c5cc(=S)ss5)cc4)[C@H]1CC[C@H]2[C@@]12CO[C@@]3(O)[C@@H](O)[C@@H]1C(C)(C)CC[C@@H]2O`, the IC50 was above 50 µM in the series on MCF7; above 50 µM with B16; above 50 µM with HCT-116; above 50 µM in series [13]; 10.1 µM in the series with HepG2 [16]; above 50 µM with L02. Also, the IC50 with K562 [22] is 13.5 µM. The Drug metabolism in series [21] was 15 µM.

Consider `C=C1C(=O)[C@]23[C@H](OC(=O)CCC(=O)OCCOc4ccc(-c5cc(=S)ss5)cc4)[C@H]1CC[C@H]2[C@@]12CO[C@@]3(O)[C@@H](O)[C@@H]1C(C)(C)CC[C@@H]2O`, for which the IC50 in the series on MCF7 is 17.9 µM; in the series with B16 it was above 50 µM; with HCT-116, 42.6 µM; in series [13], above 50 µM; in the series with HepG2 [16] it was 5.36 µM; in the series on L02, 34 µM. For the same compound, the IC50 in the series with K562 [22] turned out to be 4.57 µM. Further, the Drug metabolism in series [21] came out at 15 µM.

As to `C=C1C(=O)[C@]23[C@H](OC(=O)CCCC(=O)OCCCOc4ccc(-c5cc(=S)ss5)cc4)[C@H]1CC[C@H]2[C@@]12CO[C@@]3(O)[C@@H](O)[C@@H]1C(C)(C)CC[C@@H]2O`, the IC50 in the series on MCF7 is 16.6 µM; with B16, above 50 µM; in series [13], above 50 µM; with HepG2 [16], 5.93 µM; in the series on L02 it was 40.9 µM; in the series with K562 [22], 4.19 µM. In [21], the Drug metabolism was 15 µM.

The values are drawn from ChEMBL document CHEMBL4706489, “Hydrogen sulfide releasing oridonin derivatives induce apoptosis through extrinsic and intrinsic pathways” (Eur J Med Chem, 2020).
